This is an account of results in ChEMBL document CHEMBL4130520 (ACS Med Chem Lett, 2017).

Molecules are shown by their SMILES. ≈ marks a conversion by molar mass, not a printed value.

The subject of assay [1] is Mycobacterium tuberculosis. The assay can be described thus: Antitubercular activity against Mycobacterium tuberculosis H37Rv after 4 days by MABA method. It is filed as functional. The following applies: 96 h. An outline of the steps:
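Aerobic culture of H37Rv in microplate Alamar blue assay. MIC90 taken as the minimum concentration giving 90% growth inhibition. Each value is the mean of at least two independent determinations. Most compounds were tested as RS,SR diastereomer mixtures; a few were tested only as the pure R,S enantiomer.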
On the technique in general: Alamar Blue is a resazurin reagent that responds to reducing activity.

The target of assay [2] is Voltage-gated inwardly rectifying potassium channel KCNH2 (Homo sapiens, UniProt Q12809). Kind of assay: Inhibition of human ERG.
Sequence of Voltage-gated inwardly rectifying potassium channel KCNH2 (Q12809 whole entry): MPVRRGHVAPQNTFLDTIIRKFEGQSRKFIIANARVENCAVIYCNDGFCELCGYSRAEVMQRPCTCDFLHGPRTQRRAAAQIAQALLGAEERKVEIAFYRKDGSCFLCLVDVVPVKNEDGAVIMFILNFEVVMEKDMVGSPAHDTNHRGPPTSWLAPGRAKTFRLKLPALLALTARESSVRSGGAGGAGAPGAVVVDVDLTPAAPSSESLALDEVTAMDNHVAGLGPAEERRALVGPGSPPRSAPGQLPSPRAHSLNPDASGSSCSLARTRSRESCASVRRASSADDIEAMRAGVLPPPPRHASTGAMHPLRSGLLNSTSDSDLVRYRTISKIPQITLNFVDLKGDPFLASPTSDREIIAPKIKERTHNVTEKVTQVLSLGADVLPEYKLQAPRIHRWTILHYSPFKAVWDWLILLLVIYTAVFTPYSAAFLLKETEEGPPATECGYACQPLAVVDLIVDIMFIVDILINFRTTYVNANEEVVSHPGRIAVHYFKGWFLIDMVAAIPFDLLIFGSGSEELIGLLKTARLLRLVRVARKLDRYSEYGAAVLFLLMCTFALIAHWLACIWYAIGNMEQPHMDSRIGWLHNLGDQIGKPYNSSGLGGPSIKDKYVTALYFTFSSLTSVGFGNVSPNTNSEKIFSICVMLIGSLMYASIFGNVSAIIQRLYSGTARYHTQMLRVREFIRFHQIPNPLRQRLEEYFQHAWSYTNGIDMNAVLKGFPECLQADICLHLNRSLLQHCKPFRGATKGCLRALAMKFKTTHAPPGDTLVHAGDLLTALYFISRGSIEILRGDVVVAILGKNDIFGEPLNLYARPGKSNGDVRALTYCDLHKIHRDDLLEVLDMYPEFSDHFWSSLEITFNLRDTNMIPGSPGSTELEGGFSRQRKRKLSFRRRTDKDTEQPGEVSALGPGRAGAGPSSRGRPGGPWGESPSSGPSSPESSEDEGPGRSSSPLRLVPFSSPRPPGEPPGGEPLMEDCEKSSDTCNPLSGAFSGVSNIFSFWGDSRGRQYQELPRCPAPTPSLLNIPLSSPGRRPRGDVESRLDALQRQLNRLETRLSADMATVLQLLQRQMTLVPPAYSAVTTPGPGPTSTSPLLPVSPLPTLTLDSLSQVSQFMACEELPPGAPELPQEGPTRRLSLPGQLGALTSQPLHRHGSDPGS

Consider `COc1nc2ccc(CC(C)=O)cc2cc1C(c1ccccc1)C(O)(CCN(C)C)c1cccc2ccccc12` (stereo not given), for which the MIC90 (in general, an inhibitory concentration at the 90% level, which refers to growth in some studies and to a panel of isolates in others) in assay [1] was > 7 µg/mL. Moreover, the IC50 (commonly the concentration that gives 50% inhibition) in assay [2] is 10 µM.

Regarding `COc1nc2ccc(CN(C)C)cc2cc1C(c1ccccc1)C(O)(CCN(C)C)c1cccc2ccccc12` (stereo not given), the MIC90 in assay [1] was 3.7 µg/mL (≈ 6.93 µM). The same molecule displayed an IC50 in assay [2] of 4.8 µM.

Molecule `COc1nc2ccc(/C=N/O)cc2cc1C(c1ccccc1)C(O)(CCN(C)C)c1cccc2ccccc12` (stereo not given) came in with an MIC90 in assay [1] of 6 µg/mL (≈ 11.5 µM). The molecule also returned an IC50 in assay [2] of 3.5 µM.

In assay [1], `COc1nc2ccc(CO)cc2cc1C(c1ccccc1)C(O)(CCN(C)C)c1cccc2ccccc12` (stereo not given) returned an MIC90 of 1.6 µg/mL (≈ 3.16 µM). In addition, in assay [2], the IC50 was 10 µM.

The molecule `CO/N=C/c1ccc2nc(OC)c([C@@H](c3ccccc3)[C@](O)(CCN(C)C)c3cccc4ccccc34)cc2c1` showed an MIC90 in assay [1] of 0.21 µg/mL (≈ 0.394 µM). This molecule also showed an IC50 in assay [2] of 2.2 µM.
